These results are taken from ChEMBL document CHEMBL4177702, “Design and synthesis of aminoester heterodimers containing flavone or chromone moieties as modulators of P-glycoprotein-based multidrug resistance (MDR)” (Bioorg Med Chem, 2018).

Structures are written as SMILES. Activity calls are given as the source filed them. The rule behind the calls is not given here.

Assay type in all cases: cell-based
Data set [1] is described as follows: (§1) Inhibition of P-gp in human K562/Dox cells assessed as increase in nuclear accumulation of pirarubicin by spectrofluorometric assay. As to conditions: read-out: I50.
For data set [2], the species on record is Homo sapiens. The data set can be described thus: Inhibition of P-gp in human K562/Dox cells assessed as nuclear accumulation of pirarubicin at 10^-5 M by spectrofluorometric assay relative to control.
A further data set concerns K562. As to the kind of experiment: Cytotoxicity against human K562 cells assessed as reduction in cell viability at 1 to 3 uM after 72 hrs by MTT assay. As to conditions: k562, 72 h. A digest of the protocol:
(§2)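 Exponentially growing cells (3×10^5 cells/mL) seeded at 10^4 cells/well and exposed to compound at 1.0 and 3.0 μM (diluted from 10^-2 M DMSO stocks in complete medium) for 72 h at 37 °C, 5% CO2. MTT added for 3 h, formazan dissolved in acidified isopropanol, absorbance at 570 nm. Toxicity expressed as proliferation relative to untreated control (100%).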

Data set [3] can be described thus: Cytotoxicity against human K562/Dox cells assessed as reduction in cell viability at 1 to 3 uM after 72 hrs by MTT assay. A digest of the protocol: as §2
The species named for data set [4] is Homo sapiens. The data set is described as §1.

For the compound `COc1cc(/C=C/C(=O)OCCCCCN(C)CCCCCOC(=O)c2cc(=O)c3c(O)cc(O)cc3o2)cc(OC)c1OC`, the IC50 in data set [1] is 2430 nM.

As to `COc1cc(/C=C/C(=O)OCCCCCNCCCCCOC(=O)COc2ccc(-c3cc(=O)c4ccccc4o3)cc2)cc(OC)c1OC`, the IC50 in data set [1] came out at 1320 nM.

As for `COc1cc(/C=C/C(=O)OCCCN(C)CCCOC(=O)c2cc(=O)c3c(O)cc(O)cc3o2)cc(OC)c1OC`, the Efficacy in the data set listed under Homo sapiens [2] is 4 to 30%. Moreover, the Activity entry (in the data set on K562; in data set [3]) was “Non-Toxic” throughout.

With `COc1cc(/C=C/C(=O)OCCOCCNCCOCCOC(=O)COc2ccc(-c3cc(=O)c4ccccc4o3)cc2)cc(OC)c1OC`, the Activity result (in the data set with K562; in data set [3]) was “Non-Toxic” throughout.

For `COc1cc(/C=C/C(=O)OCCCCCN(C)CCCCCOC(=O)COc2ccc(-c3cc(=O)c4c(O)cc(O)cc4o3)cc2)cc(OC)c1OC`, the IC50 in data set [1] stood at 960 nM.

For `COc1cc(/C=C/C(=O)OCCCCCN(CCCCCOC(=O)COc2ccc(-c3cc(=O)c4ccccc4o3)cc2)Cc2ccccc2)cc(OC)c1OC`, in data set [1], the IC50 was 430 nM.

With `COc1cc(/C=C/C(=O)OCCOCCN(C)CCOCCOC(=O)c2cc(=O)c3c(O)cc(O)cc3o2)cc(OC)c1OC`, the I50 result in the data set filed under Homo sapiens [4] was “inactive”.

For the compound `COc1cc(/C=C/C(=O)OCCCCCN(C)CCCCCOC(=O)COc2ccc(-c3cc(=O)c4ccccc4o3)cc2)cc(OC)c1OC`, the Activity result (in the data set with K562; in data set [3]) was “Non-Toxic” throughout. In addition, the IC50 in data set [1] was 340 nM.

In the case of `COc1cc(/C=C/C(=O)OCCCN(C)CCCOC(=O)COc2ccc(-c3cc(=O)c4c(O)cc(O)cc4o3)cc2)cc(OC)c1OC`, in the data set filed under Homo sapiens [2], the Efficacy lay in the range of 4 to 30%.

`COc1cc(/C=C/C(=O)OCCCN(C)CCCOC(=O)c2cc(=O)c3c(OC)cccc3o2)cc(OC)c1OC`: the Efficacy in the data set listed under Homo sapiens [2] fell in the range of 4 to 30%.

For the compound `COc1cc(OC)c2c(=O)cc(C(=O)OCCCN(C)CCCOC(=O)/C=C/c3cc(OC)c(OC)c(OC)c3)oc2c1`, the Efficacy in the data set listed under Homo sapiens [2] was in the range of 4 to 30%.

`COc1cc(/C=C/C(=O)OCCCCCN(C)CCCCCOC(=O)c2cc(=O)c3c(OC)cccc3o2)cc(OC)c1OC`: in data set [1], the IC50 was found to be 3500 nM.

Take `COc1cc(/C=C/C(=O)OCCOCCN(C)CCOCCOC(=O)COc2ccc(-c3cc(=O)c4ccccc4o3)cc2)cc(OC)c1OC`: the Activity entry (in the data set on K562; in data set [3]) was “Non-Toxic” in each case. Moreover, in data set [1], the IC50 was determined as 1230 nM.

Turning to `COc1cc(OC)c2c(=O)cc(C(=O)OCCCCCN(C)CCCCCOC(=O)/C=C/c3cc(OC)c(OC)c(OC)c3)oc2c1`, in data set [1], the IC50 came to 1320 nM.

On to `COc1cc(/C=C/C(=O)OCCCN(C)CCCOC(=O)c2cc(=O)c3c(O)cccc3o2)cc(OC)c1OC`, for which, in the data set listed under Homo sapiens [2], the Efficacy lay within 4 to 30%.

As for `COc1cc(/C=C/C(=O)OCCCCCN(C)CCCCCOC(=O)c2cc(=O)c3c(O)cccc3o2)cc(OC)c1OC`, the IC50 in data set [1] was 350 nM.
